In the library only some 4.6% were active in any assay of this set; here they are far more common.
OX1R antag-1 = OX1R (human) antagonism. O43613. OX1R-expressing cells, FRET antagonist read-out. inhibition, % at 6.6 µM. 1.8% of 330,000 active; in the data active means inhibition mostly above about 38%, no sharp cut-off; inactive means mostly below about 40%;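 further: 0% = agonist challenge alone and 100% = reference antagonist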
Target sequence (O43613 whole entry, looked up): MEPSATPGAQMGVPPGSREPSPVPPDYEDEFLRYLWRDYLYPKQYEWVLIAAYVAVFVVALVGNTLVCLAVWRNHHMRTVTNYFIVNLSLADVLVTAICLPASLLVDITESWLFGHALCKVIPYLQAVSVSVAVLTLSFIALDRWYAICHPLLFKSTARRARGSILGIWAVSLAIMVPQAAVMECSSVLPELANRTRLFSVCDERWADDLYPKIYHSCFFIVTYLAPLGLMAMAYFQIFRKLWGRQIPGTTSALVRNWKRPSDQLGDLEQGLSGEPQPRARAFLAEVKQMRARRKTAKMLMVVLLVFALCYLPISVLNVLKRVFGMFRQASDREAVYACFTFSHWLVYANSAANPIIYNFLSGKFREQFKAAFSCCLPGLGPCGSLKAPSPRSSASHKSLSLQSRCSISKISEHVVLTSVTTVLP
GPR7 antagonist = antagonists of human GPR7 (neuropeptides B/W receptor 1); P48145; GPR7-expressing cells, fluorescence antagonist assay; inhibition, % at 4.4 µM; 1.1% of 290,000 active; AID 1861; in the data active means inhibition above about 16%, passing the limit was not always enough;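 further: cells stimulated with the agonist NPW; 0% = agonist with vehicle and 100% = vehicle without agonist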
CHO parental Ca = counter-screen for OX1R antagonists: effect in parental CHO cells. parental CHO-K1, ATP-induced calcium, Fluo-8 fluorescence. inhibition, % at 5.6 µM. 0.63% of 330,000 active. AID 463079;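 active means inhibition above that plate's mean sample inhibition plus 3 SD, cut at about 26% in these data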;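 further: 0% = ATP-challenged DMSO wells and 100% = DMSO wells without ATP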
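Material: parental CHO cells / Compound: single nominal dose of 5.6 µM per compound / Signal: Fluo-8 fluorescence / Replicates: singlicate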
TAAR1 agonist = agonists of human TAAR1; 0.99% of 360,000 active; Q96RJ0; CHO RD-HGA16 TAAR1, Fluo-8 calcium fluorescence; vehicle wells 0%, saturating PEA agonist 100%; activation, % at 3 µM;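 active means activation above the mean activation of all test compounds in the run plus 3 SD, cut at about 38% in these data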
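Assay system: CHO-derived RD-HGA16 cells with stable Gα16 and human TAAR1; timing: 17-24 h seeding, 75 min 37 °C dye, 30 min RT; read-out: % activation from peak over basal fluorescence ratio, DMSO-to-PEA scaled; measured by: kinetic Fluo-8 calcium fluorescence; benchmarks: low control DMSO, high control PEA (EC100); doses: 3 µM single concentration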
OX1R antag-2 = human HCRTR1 antagonism; AID 434989; 0.43% of 330,000 active; inhibition, % at 5 µM; CHO/OX1R cells, Fluo-8 calcium fluorescence, orexin A; O43613;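 active means inhibition above its plate's threshold, mean inhibition of all tested compounds on the plate plus 3 SD, cut at about 37% in these data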;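 further: 0% = orexin A challenge wells and 100% = SB-334867-A antagonist wells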
TAAR1 antagonist = human TAAR1 antagonism; Q96RJ0; CHO RD-HGA16 TAAR1, Fluo-8 calcium fluorescence, antagonist; inhibition, % at 3 µM; 1.5% of 360,000 active; AID 624466;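 active means inhibition above a per-plate cutoff, the mean inhibition of test compounds on that plate plus 3 SD, cut at about 49% in these data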;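 further: 0% = DMSO plus EC80 beta-PEA response and 100% = DMSO alone without agonist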
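System: RD-HGA16 CHO cells with stable hTAAR1 and Gα16 | Probe or stimulus: EC80 β-phenethylamine stimulus | Dosing: 3 µM, single point | Times: Dye loading 75 min at 37 °C, then 30 min room temperature | Measured by: Fluo-8 calcium-sensitive fluorescence | Read-out basis: % inhibition of agonist calcium response | Replicates: n of 1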
TAAR1 ag conf = confirmation of human TAAR1 agonists; shares compounds with TAAR1 agonist; CHO RD-HGA16 TAAR1, Fluo-8 calcium fluorescence; scaled: DMSO 0%, maximal phenethylamine 100%; activation, % at 3 µM; 82% of 2,400 active; AID 651783;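 active means activation above a cutoff set at the run's mean compound activation plus 3 SD, cut at about 39% in these data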
Ga16 ag counter = counter-screen for TAAR1 agonists: nonselective agonists in parental cells. 50% of 2,400 active. shares compounds with TAAR1 agonist. CHO-Ga16 parental, Fluo-8 calcium fluorescence; normalized to maximal ATP response, DMSO zero. activation, % at 3 µM. AID 651787;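 active means activation above the run cutoff, the mean activation over all tested wells plus 3 SD, cut at about 12% in these data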;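 further: 0% = DMSO wells and 100% = maximal ATP response on the peak over basal ratio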
TAAR1 desensitize = TAAR1 response desensitization, agonist counter-screen | CHO RD-HGA16 hTAAR1, Fluo-8 calcium, beta-PEA response inhibition | 46% of 2,400 active | inhibition, % at 3 µM | shares compounds with TAAR1 agonist;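 active means inhibition above the run cutoff, the mean inhibition of all test compounds plus 3 SD, cut at about 49% in these data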;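 further: beta-PEA stimulus applied at its EC80; loss of beta-PEA calcium signal after compound pretreatment read as receptor desensitization; 0% = DMSO with beta-PEA at EC80 and 100% = DMSO alone without agonist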
Ga16 nonsel ant = nonselective Ga16 antagonism, counter-screen; shares compounds with TAAR1 agonist; CHO-Ga16 ATP-induced calcium, Fluo-8 fluorescence; inhibition, % at 3 µM; 39% of 2,400 active; AID 651952;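 active means inhibition above the plate's mean compound inhibition plus 3 SD, computed per plate, cut at about 22% in these data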;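 further: 0% = EC80 ATP with DMSO and 100% = DMSO wells without ATP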
* hit, by the source's call; . = not tested or not shown.

SMILES	OX1R antag-1	GPR7 antagonist	CHO parental Ca	TAAR1 agonist	OX1R antag-2	TAAR1 antagonist	TAAR1 ag conf	Ga16 ag counter	TAAR1 desensitize	Ga16 nonsel ant
NC(=O)NCCc1ccccc1	11.2	-1.7	-1.4	3.4	-17.2	2.6	.	.	.	.
Cc1ccc2[nH]c(CNC(=O)C3CCCCC3)cc2c1	.	-3.7	.	-1.1	.	-14.3	.	.	.	.
CCCN(C(=O)C1CCCN(c2ncnc3c2nc2n3CCCCC2)C1)c1ccccc1C (stereo not drawn)	.	.	.	1.7	.	3.8	.	.	.	.
Cc1cccc(CCN2C(Nc3ccccc3)=NC[C@@H]2CC(C)C)c1	26.6	.	31.4	127.2*	49.5*	106.8*	111.5*	87.3*	102.1*	80.2*
COc1ccc(/C=C/C(=O)NC(=S)NNC(=O)c2cccs2)cc1	2.7	-2.6	6.2	100.4*	-18.2	72.8*	68.9*	50.8*	49.9*	40.9*
O=C(NCc1ccccc1)c1cc(C2CCCCN2C(=O)c2ccc3c(c2)CCO3)on1 (stereo not drawn)	.	.	.	-0.1	.	-13.4	.	.	.	.
COC(=O)C1=C(C)N(Cc2ccccc2C(F)(F)F)C(=NCc2ccccc2)NC1CCc1ccccc1 (stereo not drawn)	.	.	.	11.8	.	4.3	.	.	.	.
CC(C)COP(=O)(OCC(C)C)C(Nc1ccccc1)c1ccccc1 (stereo not drawn)	22.8	6.8	-24.3	6.0	-26.9	16.6	.	.	.	.
CN1/C(=C/C(=O)COC(=O)CN2C(=O)C3CC=CCC3C2=O)C(C)(C)c2ccccc21 (stereo not drawn)	.	.	.	2.0	.	20.1	.	.	.	.
COc1ccc(/C=C/c2cccc[n+]2C)c(O)c1	31.8	-0.8	0.6	-0.6	-0.8	-11.8	.	.	.	.
COc1cc(SC)ccc1C(=O)Nc1ccncc1	4.9	-2.9	-14.3	-1.8	-19.7	-13.9	.	.	.	.
COc1ccccc1CCNS(=O)(=O)CCNC(=O)c1ccc2c(c1)OCO2	16.3	.	-25.8	74.0*	-24.8	40.2	90.8*	2.3	73.3*	14.8
COc1cc(CN2CCc3ccccc3C2)ccc1O	9.6	-0.7	14.1	.	-5.5	.	.	-0.5	.	4.2
O=C(CC1C(=O)NCCN1CCCc1ccccc1)NCCc1ccccc1F (stereo not drawn)	3.0	3.4	-29.8	74.6*	-1.4	43.6	93.2*	1.5	71.9*	0.2
COc1cc(CN2CCc3ccccc3C2)cc([N+](=O)[O-])c1O	32.2	-9.7	-11.7	97.9*	-12.3	58.8*	98.2*	0.8	77.2*	-5.6
O=C(COC(=O)Cn1cnc2ccccc2c1=O)Nc1ccc(Cl)cc1	12.5	-5.8	-17.3	48.9*	-16.9	13.6	65.5*	1.5	28.2	3.6
Cc1ccc(OCc2cc(C(=O)NCc3cc(F)ccc3C)no2)cn1	.	18.9	.	20.3	.	-1.0	.	.	.	.
CC1Cc2ccccc2N1C(=O)CN1CCc2ccccc2C1 (stereo not drawn)	21.9	4.0	-11.3	71.7*	-18.6	14.0	76.7*	3.0	44.9	19.8
O=S(=O)(NCc1cc(-c2ccc(Cl)cc2)no1)c1ccccc1	17.8	-4.4	2.3	0.6	4.1	4.9	.	.	.	.
CC1=NN(/C(=N\c2nnc(C)s2)Nc2ccccc2)[C@H](c2cccc3ccccc23)S1	14.6	3.5	-15.4	70.1*	-28.3	-5.9	47.2*	2.1	0.4	10.7

From PubChem
